Assay outcomes: PubChem BioAssay, several laboratories
Compounds with a hit are over-represented: about 1.5% of the library has one in this group of screens.
CaV13 FRET inh: Primary screen for inhibitors of IQ motif and Ca2+-dependent inactivation inhibitor domain binding in CACNA1D, Förster resonance energy transfer in living cells, …; HEK cells, CFP/YFP FRET ICDI-IQ, plate reader, 10 min; percent FRET-ratio fall versus neutral wells; inhibition, % at 12.3 µM; AID 743397; 340,000 tested, 0.098% active;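 active = mean replicate inhibition of at least 30% and at least 1% of replicates passing that level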;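 note: 0% = median of the neutral control wells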
Runt-SMMHC FRET: Runt domain-CBFb-SMMHC interaction inhibition; 220,000 tested, 0.74% active; inhibition, % at 20 µM; Cerulean-Runt/Venus-CBFb-SMMHC FRET ratio 530/480, 1 h; Q01196+Q13951;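 active = mean inhibition across duplicate retests at 20 µM reaching about 50%, limit read from the data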;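 note: 0% = DMSO wells and 100% = wells with excess untagged CBFb-SMMHC; inhibitors lower the FRET ratio by blocking Runt binding to CBFb-SMMHC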
RanGTP-Imp inh: inhibitors of RanGTP-importin-beta interaction, primary screen, biochemical, FRET, CFP-Ran, YFP-importin-beta, homogeneous | cell-free CFP-Ran/YFP-importin-beta FRET ratio | inhibition, % (concentration not given with the values) | 300,000 tested, 1.1% active | AID 2216;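 active = more than half of the replicate wells show a fall in the fluorescence ratio signal beyond about 16%, limit read from the data, passing the limit was not always enough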;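 note: 0% = DMSO wells and 100% = Ran loaded with GDP instead of GTP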
Runt-CBFb FRET: Runt domain-CBFb interaction inhibition. Q01196+Q13951. Cerulean-Runt/Venus-CBFb FRET ratio 530/480, 1 h. inhibition, % at 20 µM. 220,000 tested, 0.46% active. AID 1496;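 active = inhibition over about 50% at 20 µM in the single-dose screen, limit read from the data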;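 note: 0% = DMSO wells and 100% = excess unlabeled CBFb competitor control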
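Buffer or medium: Tris pH 7.5 buffer with BSA. Assay system: Cerulean-labeled Runt domain protein. Amount: each fluorescent fusion protein 100 nM. Read-out basis: loss of energy transfer signal. Incubation: 1 h compound exposure, room temperature. Probe or stimulus: Venus-CBFb binding partner, 100 nM. Detection: FRET, excitation 422 nm, emission at 530 and 480 nm.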
Hck-Nef inh: human Hck-Nef kinase inhibition; inhibition, % at 20 µM; AID 463187; Recombinant Hck-YEEI plus Nef, Z-Lyte FRET kinase assay; 220,000 tested, 0.68% active;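 active = Hck-Nef kinase inhibition above about 50%, limit read from the data; inactive = inhibition below that limit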;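 note: 0% = DMSO with Hck plus Nef and 100% = Hck alone without Nef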
Runt-CBFb TRFRET: Runt-CBFb binding inhibition. TR-FRET RUNX1 Runt domain-CBFb binding. inhibition, % at 20 µM. 480 tested, 20% active. AID 1502. shares compounds with Runt-CBFb FRET; in the data active = inhibition above about 40%
* hit, by the source's call; ? = inconclusive; · = no result shown.

SMILES	CaV13 FRET inh	Runt-SMMHC FRET	RanGTP-Imp inh	Runt-CBFb FRET	Hck-Nef inh	Runt-CBFb TRFRET
CCOc1ccc(-n2c(N)c(-c3nc4ccccc4n3C)c3nc4ccccc4nc32)cc1	-6	-126	1	-37	2	·
CN1C(=O)Cc2cc(S(=O)(=O)N3CCN(c4cccc(C(F)(F)F)c4)CC3)ccc21	-7	·	1	·	·	·
CN1C(=O)C(Cl)(Cl)C(=O)c2ccccc21	·	55	3	54*	-5	5
CCCn1c(=NC(=O)c2c(-c3c(F)cccc3Cl)noc2C)c(C(=O)OCC)cc2c(=O)n3ccccc3nc21	·	60*	1	72*	12	-79
O=C(c1cnn2ccccc12)N1CCN(C2CCCCC2)CC1	-6	8	1	0	3	·
Cc1nc2ccccc2c(=O)n1/N=C/c1ccc([N+](=O)[O-])o1	·	86	1	57*	-3	3
O=C(CC1Sc2ccccc2NC1=O)OCc1cc(=O)oc2cc(O)ccc12 (centres undefined)	-5	·	?	62*	13	49*
COc1cc(C)c(NC(=O)C(=S)NCCc2ccccc2)cc1C	1	34	-2	51*	29	15
O=C(NCCc1ccccc1C(F)(F)F)C1CCC(=O)N(CCCN2CCCC2=O)C1 (centres undefined)	-21	·	0	·	·	·
COc1c(Br)cc2c(C)c(C(=O)O)oc2c1Br	-15	-4	3	-1	5	·
COc1ccc(Cn2c3nc4ccccc4nc3c3c(=O)n(Cc4ccco4)c(C)nc32)cc1	·	48	·	52*	·	-29
Cc1ccc(/C=C/C(=O)N2CCN(c3ccc(F)cc3)CC2)o1	-2	20	3	51*	1	33
CCCCn1c(CCC(=O)O)ccc1-c1cccs1	-2	32	9	17	21	·
O=[N+]([O-])c1cccc(C(=S)N2CCN(c3ccccc3)CC2)c1	-5	24	1	53*	14	21
COc1ccccc1N1C(=O)C=C(Sc2nc(C)cc(C)n2)C1=O	-3	68*	-3	60*	-172	37
Cc1ccc(S(=O)(=O)c2cc3c(=O)n4ccccc4nc3n(CC3CCCO3)c2=N)cc1C (centres undefined)	3	106*	154*	98*	4	29
CC1CN(C(=O)c2cc3c(=O)n4ccccc4nc3n2C)CC(C)O1 (centres undefined)	-4	·	6	·	·	·
COc1ccccc1C(=O)NNC(=S)NC(=O)c1sc2ccccc2c1Cl	-4	-7	?	2	1	·
CCCS(=O)(=O)N1CCCC(C(=O)NCCCN(C)c2ccccc2)C1 (centres undefined)	·	2	1	57*	2	8
Cc1ccccc1OCC(=O)NNC(=O)c1cc(S(=O)(=O)N2CCOCC2)ccc1N1CCCC1	-4	·	0	·	·	·
O=C(c1nc2ccccn2c1CN1CCC(Cc2ccccc2)CC1)N1CCCC1	-4	-5	-5	0	-5	·
N#CC1=C(N)C(C#N)(C#N)[C@H](c2ccncc2)[C@H]2CC3(CC=C12)OCCO3	-11	-12	-26	-8	1	·
COc1ccc2nc(NC(=O)c3sc4nc(C)cc(C)c4c3N)sc2c1	27	31	7	65*	12	13
COc1ccc(S(=O)(=O)NC2CCSc3ccccc32)cc1OC (centres undefined)	-2	·	1	·	·	·
COc1cccc(-n2cc(CNCc3c(C(=O)N(C)C)nc4ccc(Cl)cn34)cn2)c1	-4	2	-1	0	2	·
COc1ccc(C2c3[nH]c4ccccc4c3C[C@H]3C(=O)N(c4ccccc4C(=O)N4CCC[C@H]4C(=O)O)C(=O)N23)cc1 (some centres undefined)	·	·	-1	·	·	·
